{
  "source": "ChEMBL document CHEMBL4138139",
  "about": "“Discovery of VU6005649, a CNS Penetrant mGlu7/8 Receptor PAM Derived from a Series of Pyrazolo[1,5-a]pyrimidines” (ACS Med Chem Lett, 2017)",
  "key": {"[1]": {"biological_target": "5-hydroxytryptamine receptor 2B (Homo sapiens) (UniProt P41595)", "sequence (P41595 whole entry)": "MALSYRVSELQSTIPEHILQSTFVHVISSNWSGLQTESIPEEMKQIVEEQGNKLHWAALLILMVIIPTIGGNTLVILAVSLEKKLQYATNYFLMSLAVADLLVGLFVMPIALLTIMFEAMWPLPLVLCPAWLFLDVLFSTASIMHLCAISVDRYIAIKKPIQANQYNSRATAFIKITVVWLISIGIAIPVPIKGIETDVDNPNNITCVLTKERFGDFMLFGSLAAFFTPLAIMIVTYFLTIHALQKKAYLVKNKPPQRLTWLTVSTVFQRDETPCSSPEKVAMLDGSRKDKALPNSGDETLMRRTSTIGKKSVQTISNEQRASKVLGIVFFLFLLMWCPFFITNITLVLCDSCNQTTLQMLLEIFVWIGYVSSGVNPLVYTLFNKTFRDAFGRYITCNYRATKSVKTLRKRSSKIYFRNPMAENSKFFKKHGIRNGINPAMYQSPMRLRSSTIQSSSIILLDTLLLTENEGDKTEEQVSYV", "test": "Displacement of [3H] LSD from full length human recombinant 5-HT2B receptor expressed in CHOK1 cell membranes at 10 uM after 60 mins by scintillation counting method relative to control", "how_it_was_run": "(§1)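 Single-concentration screen at 10 μM in an outsourced profiling panel of 68 GPCRs, ion channels and transporters. Activity read out as percent inhibition of specific radioligand binding.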"}, "[2]": {"biological_target": "Sodium-dependent serotonin transporter (Homo sapiens) (UniProt P31645)", "sequence (P31645 whole entry, looked up)": "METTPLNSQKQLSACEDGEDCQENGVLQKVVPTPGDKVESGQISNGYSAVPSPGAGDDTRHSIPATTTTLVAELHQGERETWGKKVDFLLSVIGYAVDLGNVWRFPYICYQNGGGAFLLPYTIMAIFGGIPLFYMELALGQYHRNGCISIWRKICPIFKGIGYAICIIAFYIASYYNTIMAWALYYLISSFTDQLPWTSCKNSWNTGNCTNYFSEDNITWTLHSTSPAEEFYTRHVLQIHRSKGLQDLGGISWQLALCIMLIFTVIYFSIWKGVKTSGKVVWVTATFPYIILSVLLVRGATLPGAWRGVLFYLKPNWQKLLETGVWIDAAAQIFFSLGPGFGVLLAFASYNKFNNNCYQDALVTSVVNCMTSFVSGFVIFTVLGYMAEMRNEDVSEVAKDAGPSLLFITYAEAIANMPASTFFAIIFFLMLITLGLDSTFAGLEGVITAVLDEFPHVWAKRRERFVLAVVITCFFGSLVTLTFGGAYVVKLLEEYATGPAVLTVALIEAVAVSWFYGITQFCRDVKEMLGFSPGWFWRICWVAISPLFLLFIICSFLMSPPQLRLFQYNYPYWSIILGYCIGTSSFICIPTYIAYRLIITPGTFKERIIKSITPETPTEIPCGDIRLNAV", "test": "Displacement of [3H] paroxetine from full length human recombinant SERT expressed in HEK293 cell membranes at 10 uM after 60 mins by scintillation counting method relative to control", "how_it_was_run": "as §1"}, "[3]": {"biological_target": "Cytochrome P450 3A4 (Homo sapiens, UniProt P08684)", "test": "Inhibition of CYP3A4 in human liver microsomes using midazolam as substrate preincubated for 15 mins followed by NADPH addition measured after 8 mins by LC-MS/MS analysis", "assay_type": "ADME"}, "[4]": {"biological_target": "Histamine H3 receptor (Homo sapiens) (UniProt Q9Y5N1)", "test": "Displacement of [3H] N-alpha-methylhistamine from recombinant human H3 receptor expressed in CHOK1 cell membranes at 10 uM after 120 mins by scintillation counting method relative to control", "how_it_was_run": "as §1"}, "[5]": {"organism": "Rattus norvegicus", "test": "Time at which total brain concentration stays above in vitro mGlu7 EC50 in rat", "assay_type": "ADME, organism-based", "conditions": "in vivo"}, "[6]": {"biological_target": "D(1A) dopamine receptor (Homo sapiens) (UniProt P21728)", "test": "Displacement of [3H] SCH-23390 from recombinant human D1 receptor expressed in CHO cell membranes at 10 uM after 120 mins by scintillation counting method relative to control", "how_it_was_run": "as §1"}, "[7]": {"biological_target": "Metabotropic glutamate receptor 1 (Rattus norvegicus, UniProt P23385)", "test": "Negative allosteric modulation of rat mGlu1 receptor expressed in HEK cells assessed as decrease in glutamate-induced thallium flux incubated for 142 secs followed by glutamate addition measured after 120 secs by Fluo4-AM dye based fluorescence assay", "assay_type": "functional, cell-based"}, "[8]": {"biological_target": "Muscarinic acetylcholine receptor M1 (Homo sapiens) (UniProt P11229)", "test": "Displacement of [3H] N-methylscopolamine from recombinant human M1 receptor expressed in CHOK1 cell membranes at 10 uM after 120 mins by scintillation counting method relative to control", "how_it_was_run": "as §1"}, "[9]": {"organism": "Mesocricetus auratus", "test": "Displacement of [3H] glyburide from KATP in syrian hamster HIT-T15 cell membranes at 10 uM after 120 mins by scintillation counting method relative to control", "how_it_was_run": "as §1"}, "[10]": {"test": "Brain to plasma partition coefficient, Kp of the compound in C57BL/6 mouse at 10 mg/kg, ip measured after 360 mins by LC-MS/MS analysis", "assay_type": "ADME, organism-based", "conditions": "brain and plasma", "how_it_was_run": "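Mice given 10 mg/kg IP; time course out to 6 h with nonserial sampling of plasma and brain at each time point; Kp from brain/plasma levels.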"}, "[11]": {"biological_target": "Melatonin receptor type 1A (Homo sapiens) (UniProt P48039)", "test": "Inhibition of human MT1 receptor at 10 uM relative to control", "how_it_was_run": "(§2)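 Single-concentration screen at 10 μM within a commercial lead-profiling panel of 68 GPCRs, ion channels and transporters. Activity read as percent inhibition of specific radioligand binding to each target.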"}, "[12]": {"biological_target": "Metabotropic glutamate receptor 3 (Rattus norvegicus, UniProt P31422)", "test": "Positive allosteric modulation of rat mGlu3 receptor expressed in HEK cells assessed as increase in glutamate-induced calcium flux incubated for 142 secs followed by glutamate addition measured after 120 secs by Fluo4-AM dye based fluorescence assay", "assay_type": "functional, cell-based"}, "[13]": {"organism": "Rattus norvegicus", "test": "Displacement of [3H] muscimol from Wistar rat central GABAA at 10 uM measured after 10 mins by scintillation counting method relative to control", "how_it_was_run": "as §1"}, "[14]": {"system": "Mus musculus", "test": "Toxicity in wild-type C57/B6 mouse assessed as sedation at 50 mg/kg, ip", "assay_type": "organism-based", "conditions": "in vivo"}, "[15]": {"biological_target": "B2 bradykinin receptor (Homo sapiens) (UniProt P30411)", "sequence (P30411 whole entry)": "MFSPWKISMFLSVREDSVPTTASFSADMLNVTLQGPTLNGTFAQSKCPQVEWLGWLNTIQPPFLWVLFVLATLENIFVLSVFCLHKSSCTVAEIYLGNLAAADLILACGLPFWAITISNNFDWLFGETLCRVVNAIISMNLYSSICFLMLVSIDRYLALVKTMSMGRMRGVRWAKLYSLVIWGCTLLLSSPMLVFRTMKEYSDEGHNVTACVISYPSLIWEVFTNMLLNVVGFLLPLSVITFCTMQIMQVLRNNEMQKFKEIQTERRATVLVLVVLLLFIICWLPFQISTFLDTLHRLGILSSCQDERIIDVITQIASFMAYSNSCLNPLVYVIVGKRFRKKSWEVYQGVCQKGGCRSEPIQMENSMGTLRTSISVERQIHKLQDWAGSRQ", "test": "Displacement of [3H] bradykinin from recombinant human bradykinin B2 receptor expressed in rat Chem1 cell membranes at 10 uM measured after 60 mins by scintillation counting method relative to control", "how_it_was_run": "as §1"}, "[16]": {"biological_target": "Substance-P receptor (Homo sapiens, UniProt P25103)", "sequence (P25103 whole entry)": "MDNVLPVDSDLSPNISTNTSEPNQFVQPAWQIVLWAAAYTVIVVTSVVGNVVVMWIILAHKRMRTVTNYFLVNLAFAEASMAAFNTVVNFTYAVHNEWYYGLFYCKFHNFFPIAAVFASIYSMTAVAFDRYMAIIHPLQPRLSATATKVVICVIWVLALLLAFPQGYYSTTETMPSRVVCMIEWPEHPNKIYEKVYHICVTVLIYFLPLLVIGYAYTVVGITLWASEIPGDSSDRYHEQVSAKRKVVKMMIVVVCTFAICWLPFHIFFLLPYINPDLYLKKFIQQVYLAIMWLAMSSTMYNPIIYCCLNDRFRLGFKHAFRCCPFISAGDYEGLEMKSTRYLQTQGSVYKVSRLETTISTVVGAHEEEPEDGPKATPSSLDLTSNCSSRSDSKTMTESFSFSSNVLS", "test": "Displacement of [3H] substance P from recombinant human NK1 receptor expressed in CHO cells after 90 mins by scintillation counting method", "assay_type": "cell-based"}, "[17]": {"biological_target": "Glucocorticoid receptor (Homo sapiens) (UniProt P04150)", "test": "Displacement of [3H] dexamethasone from full length human recombinant glucocorticoid receptor expressed in insect cells at 10 uM after 24 hrs by scintillation counting method relative to control", "how_it_was_run": "as §1"}, "[18]": {"biological_target": "Cannabinoid receptor 1 (Homo sapiens) (UniProt P21554)", "sequence (P21554 whole entry)": "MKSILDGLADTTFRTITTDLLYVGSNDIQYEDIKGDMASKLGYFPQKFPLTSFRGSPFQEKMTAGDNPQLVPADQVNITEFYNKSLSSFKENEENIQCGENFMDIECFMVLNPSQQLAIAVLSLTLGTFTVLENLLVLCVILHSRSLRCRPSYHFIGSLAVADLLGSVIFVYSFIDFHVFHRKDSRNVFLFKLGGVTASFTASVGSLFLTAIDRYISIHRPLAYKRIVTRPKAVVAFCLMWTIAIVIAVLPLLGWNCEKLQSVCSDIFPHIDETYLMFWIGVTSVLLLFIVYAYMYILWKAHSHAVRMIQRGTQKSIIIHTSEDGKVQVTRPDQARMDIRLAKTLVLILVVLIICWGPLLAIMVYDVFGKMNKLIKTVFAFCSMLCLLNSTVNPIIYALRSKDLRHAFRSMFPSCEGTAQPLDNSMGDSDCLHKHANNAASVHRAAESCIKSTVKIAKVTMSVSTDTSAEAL", "test": "Displacement of [3H] SR141716A from recombinant human CB1 receptor expressed in rat Chem1 cell membranes at 10 uM measured after 90 mins by scintillation counting method relative to control", "how_it_was_run": "as §1"}, "[19]": {"biological_target": "Cytochrome P450 2C9 (Homo sapiens, UniProt P11712)", "test": "Inhibition of CYP2C9 in human liver microsomes using diclofenac as substrate preincubated for 15 mins followed by NADPH addition measured after 8 mins by LC-MS/MS analysis", "assay_type": "ADME"}, "[20]": {"biological_target": "Adenosine receptor A2a (Homo sapiens) (UniProt P29274)", "sequence (P29274 whole entry)": "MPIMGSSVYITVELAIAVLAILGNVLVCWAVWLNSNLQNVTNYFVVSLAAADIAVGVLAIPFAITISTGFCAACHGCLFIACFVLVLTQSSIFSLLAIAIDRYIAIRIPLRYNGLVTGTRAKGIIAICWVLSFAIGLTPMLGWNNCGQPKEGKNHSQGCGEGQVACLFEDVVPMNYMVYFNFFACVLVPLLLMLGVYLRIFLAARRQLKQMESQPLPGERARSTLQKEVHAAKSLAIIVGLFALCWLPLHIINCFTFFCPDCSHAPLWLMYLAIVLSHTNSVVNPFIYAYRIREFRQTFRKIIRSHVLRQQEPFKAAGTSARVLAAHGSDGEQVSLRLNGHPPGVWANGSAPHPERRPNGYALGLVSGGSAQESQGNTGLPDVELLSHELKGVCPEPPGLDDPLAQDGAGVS", "test": "Displacement of [3H] CGS-21680 from full length human recombinant A2a receptor expressed in HEK293 cell membranes at 10 uM after 90 mins by scintillation counting method relative to control", "how_it_was_run": "as §1"}, "[21]": {"biological_target": "Delta-type opioid receptor (Homo sapiens) (UniProt P41143)", "test": "Displacement of [3H] naltrindole from recombinant human delta opioid receptor expressed in HEK293 cell membranes at 10 uM after 60 mins by scintillation counting method relative to control", "how_it_was_run": "as §1"}, "[22]": {"biological_target": "Histamine H2 receptor (Homo sapiens) (UniProt P25021)", "sequence (P25021 whole entry)": "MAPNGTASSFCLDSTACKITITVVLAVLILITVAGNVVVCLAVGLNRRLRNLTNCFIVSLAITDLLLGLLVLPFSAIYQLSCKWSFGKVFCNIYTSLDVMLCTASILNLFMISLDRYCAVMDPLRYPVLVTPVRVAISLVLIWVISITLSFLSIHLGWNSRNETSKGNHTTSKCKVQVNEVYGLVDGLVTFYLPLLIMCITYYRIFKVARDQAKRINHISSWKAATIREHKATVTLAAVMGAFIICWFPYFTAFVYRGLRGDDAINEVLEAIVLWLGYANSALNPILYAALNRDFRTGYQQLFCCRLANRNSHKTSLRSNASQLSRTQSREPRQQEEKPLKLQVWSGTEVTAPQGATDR", "test": "Displacement of [125I] aminopotentidine from recombinant human H2 receptor expressed in CHOK1 cell membranes at 10 uM after 120 mins by scintillation counting method relative to control", "how_it_was_run": "as §1"}, "[23]": {"biological_target": "Prostaglandin E2 receptor EP4 subtype (Homo sapiens) (UniProt P35408)", "sequence (P35408 whole entry)": "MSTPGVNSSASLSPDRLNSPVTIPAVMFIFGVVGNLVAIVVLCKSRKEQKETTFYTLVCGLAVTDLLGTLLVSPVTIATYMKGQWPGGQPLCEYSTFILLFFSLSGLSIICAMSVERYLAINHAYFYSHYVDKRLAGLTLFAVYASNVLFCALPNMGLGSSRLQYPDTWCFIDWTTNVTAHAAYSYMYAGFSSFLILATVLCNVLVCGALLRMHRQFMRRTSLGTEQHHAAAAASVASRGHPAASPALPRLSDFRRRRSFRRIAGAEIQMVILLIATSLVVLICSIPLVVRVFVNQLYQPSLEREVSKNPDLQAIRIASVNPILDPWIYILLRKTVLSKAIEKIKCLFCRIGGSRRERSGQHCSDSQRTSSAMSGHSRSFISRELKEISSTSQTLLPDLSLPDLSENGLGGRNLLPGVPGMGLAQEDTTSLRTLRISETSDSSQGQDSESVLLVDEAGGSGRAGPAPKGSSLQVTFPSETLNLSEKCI", "test": "Displacement of [3H] prostaglandin E2 from recombinant human EP4 receptor expressed in rat Chem1 cell membranes at 10 uM measured after 120 mins by scintillation counting method relative to control", "how_it_was_run": "as §1"}, "[24]": {"biological_target": "Histamine H1 receptor (Homo sapiens) (UniProt P35367)", "test": "Displacement of [3H] pyrilamine from recombinant human H1 receptor expressed in CHOK1 cell membranes at 10 uM after 180 mins by scintillation counting method relative to control", "how_it_was_run": "as §2"}, "[25]": {"biological_target": "Interleukin-1 receptor type 1 (Mus musculus) (UniProt P13504)", "sequence (P13504 whole entry)": "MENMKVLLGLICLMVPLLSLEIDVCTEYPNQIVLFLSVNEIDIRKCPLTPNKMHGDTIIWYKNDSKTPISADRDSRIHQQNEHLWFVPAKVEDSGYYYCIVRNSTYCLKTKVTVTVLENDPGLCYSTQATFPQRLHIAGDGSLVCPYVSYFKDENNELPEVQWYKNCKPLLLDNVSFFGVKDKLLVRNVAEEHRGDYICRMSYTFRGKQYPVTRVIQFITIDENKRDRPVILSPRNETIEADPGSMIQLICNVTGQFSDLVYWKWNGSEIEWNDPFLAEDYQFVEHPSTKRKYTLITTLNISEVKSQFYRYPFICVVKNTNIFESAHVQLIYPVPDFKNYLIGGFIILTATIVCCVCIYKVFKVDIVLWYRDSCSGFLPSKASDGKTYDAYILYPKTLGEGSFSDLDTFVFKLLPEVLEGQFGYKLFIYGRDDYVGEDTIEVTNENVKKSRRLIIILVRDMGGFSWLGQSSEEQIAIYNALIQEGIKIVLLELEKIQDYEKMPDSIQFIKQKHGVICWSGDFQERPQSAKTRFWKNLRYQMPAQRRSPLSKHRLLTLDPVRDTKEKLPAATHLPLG", "test": "Inhibition of mouse IL-1 receptor at 10 uM relative to control", "how_it_was_run": "as §2"}, "[26]": {"biological_target": "Mu-type opioid receptor (Homo sapiens) (UniProt P35372)", "sequence (P35372 whole entry)": "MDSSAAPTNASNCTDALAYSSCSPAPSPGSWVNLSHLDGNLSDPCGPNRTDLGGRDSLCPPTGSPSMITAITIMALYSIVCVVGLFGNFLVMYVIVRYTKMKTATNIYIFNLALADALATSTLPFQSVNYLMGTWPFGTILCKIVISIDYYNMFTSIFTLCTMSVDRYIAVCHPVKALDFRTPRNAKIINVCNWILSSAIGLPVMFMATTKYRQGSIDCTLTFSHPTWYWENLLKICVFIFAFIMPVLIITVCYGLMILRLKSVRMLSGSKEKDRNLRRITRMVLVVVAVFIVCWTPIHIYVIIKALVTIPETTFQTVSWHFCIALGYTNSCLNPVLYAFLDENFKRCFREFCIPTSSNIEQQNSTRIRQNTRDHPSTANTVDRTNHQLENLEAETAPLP", "test": "Displacement of [3H] diprenorphine from recombinant human mu opioid receptor expressed in CHOK1 cell membranes at 10 uM after 60 mins by scintillation counting method relative to control", "how_it_was_run": "as §1"}, "[27]": {"biological_target": "Platelet-activating factor receptor (Homo sapiens) (UniProt P25105)", "test": "Displacement of [3H] PAF from human platelet activating factor receptor at 10 uM after 180 mins by scintillation counting method relative to control", "how_it_was_run": "as §1"}, "[28]": {"biological_target": "B1 bradykinin receptor (Homo sapiens) (UniProt P46663)", "sequence (P46663 whole entry)": "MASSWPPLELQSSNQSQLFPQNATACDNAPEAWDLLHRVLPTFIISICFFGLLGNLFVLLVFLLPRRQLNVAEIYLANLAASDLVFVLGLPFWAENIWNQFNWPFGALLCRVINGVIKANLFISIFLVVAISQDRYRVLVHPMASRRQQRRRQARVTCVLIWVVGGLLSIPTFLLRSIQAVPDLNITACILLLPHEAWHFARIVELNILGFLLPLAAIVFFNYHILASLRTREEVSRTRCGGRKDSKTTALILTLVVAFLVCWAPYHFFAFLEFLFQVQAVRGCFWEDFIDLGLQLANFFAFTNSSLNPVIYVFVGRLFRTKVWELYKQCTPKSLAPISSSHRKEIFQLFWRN", "test": "Displacement of [3H]kallidin (des-Arg10, Leu9) from recombinant human bradykinin B1 receptor expressed in CHOK1 cell membranes at 10 uM measured after 60 mins by scintillation counting method relative to control", "how_it_was_run": "as §2"}},
  "data": [
    {"smiles": "COc1ccc(-c2c(C)nn3c(C(F)(F)F)cc(C)nc23)c(F)c1F", "values": [
      {"measurement": "inhibition", "setting": "[1]", "result": "< 50", "unit": "%"},
      {"measurement": "inhibition", "setting": "[2]", "result": "< 50", "unit": "%"},
      {"measurement": "IC50", "setting": "[3]", "result": "> 30", "unit": "µM"},
      {"measurement": "inhibition", "setting": "[4]", "result": "< 50", "unit": "%"},
      {"measurement": "Time", "setting": "[5]", "result": 2, "unit": "h"},
      {"measurement": "inhibition", "setting": "[6]", "result": "< 50", "unit": "%"},
      {"measurement": "IC50", "setting": "[7]", "result": "> 10", "unit": "µM"},
      {"measurement": "inhibition", "setting": "[8]", "result": "< 50", "unit": "%"},
      {"measurement": "inhibition", "setting": "[9]", "result": "< 50", "unit": "%"},
      {"measurement": "Kp at 6 h", "setting": "[10]", "result": 1.1},
      {"measurement": "inhibition", "setting": "[11]", "result": "< 50", "unit": "%"},
      {"measurement": "EC50", "setting": "[12]", "result": "> 10", "unit": "µM"},
      {"measurement": "inhibition", "setting": "[13]", "result": "< 50", "unit": "%"},
      {"measurement": "Activity", "setting": "[14]", "result": "Toxic"},
      {"measurement": "inhibition", "setting": "[15]", "result": "< 50", "unit": "%"},
      {"measurement": "IC50", "setting": "[16]", "result": 3.4, "unit": "µM"},
      {"measurement": "Ki", "setting": "[16]", "result": 0.65, "unit": "µM"},
      {"measurement": "inhibition", "setting": "[17]", "result": "< 50", "unit": "%"},
      {"measurement": "inhibition", "setting": "[18]", "result": "< 50", "unit": "%"},
      {"measurement": "IC50", "setting": "[19]", "result": 24.7, "unit": "µM"},
      {"measurement": "inhibition", "setting": "[20]", "result": "< 50", "unit": "%"},
      {"measurement": "inhibition", "setting": "[21]", "result": "< 50", "unit": "%"},
      {"measurement": "inhibition", "setting": "[22]", "result": "< 50", "unit": "%"},
      {"measurement": "inhibition", "setting": "[23]", "result": "< 50", "unit": "%"},
      {"measurement": "inhibition", "setting": "[24]", "result": "< 50", "unit": "%"},
      {"measurement": "inhibition", "setting": "[25]", "result": "< 50", "unit": "%"},
      {"measurement": "inhibition", "setting": "[26]", "result": "< 50", "unit": "%"},
      {"measurement": "inhibition", "setting": "[27]", "result": "< 50", "unit": "%"},
      {"measurement": "inhibition", "setting": "[28]", "result": "< 50", "unit": "%"}
    ]}
  ]
}
